ChEMBL document CHEMBL1123812, “Pyrroloisoquinoline antidepressants. 2. In-depth exploration of structure-activity relationships” (J Med Chem, 1987)
Activity calls are given as the source filed them.

Key:
[1] = target: Serotonin 2 (5-HT2) receptor (Rattus norvegicus, UniProt P30994+P08909+P14842); test: Binding affinity towards 5-hydroxytryptamine 2 receptor; assay type: protein assay
[2] = target: D(1A) dopamine receptor (Rattus norvegicus, UniProt P18901); test: Binding affinity towards Dopamine receptor D1
Sequence of D(1A) dopamine receptor (P18901 whole entry): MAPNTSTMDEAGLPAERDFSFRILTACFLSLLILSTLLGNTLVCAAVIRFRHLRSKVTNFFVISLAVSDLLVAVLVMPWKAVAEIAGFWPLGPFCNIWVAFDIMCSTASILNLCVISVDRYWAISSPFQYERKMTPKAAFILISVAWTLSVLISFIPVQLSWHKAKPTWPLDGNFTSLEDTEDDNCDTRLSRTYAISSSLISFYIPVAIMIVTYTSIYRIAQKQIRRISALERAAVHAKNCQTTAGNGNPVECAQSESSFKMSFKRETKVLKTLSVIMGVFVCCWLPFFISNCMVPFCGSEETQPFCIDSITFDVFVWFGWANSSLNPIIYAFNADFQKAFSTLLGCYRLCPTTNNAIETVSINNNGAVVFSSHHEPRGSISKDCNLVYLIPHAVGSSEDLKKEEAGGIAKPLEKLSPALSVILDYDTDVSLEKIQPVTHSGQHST

[3] = target: D(2) dopamine receptor (Rattus norvegicus, UniProt P61169); test: Binding affinity towards Dopamine receptor D2
Sequence of D(2) dopamine receptor (P61169 whole entry): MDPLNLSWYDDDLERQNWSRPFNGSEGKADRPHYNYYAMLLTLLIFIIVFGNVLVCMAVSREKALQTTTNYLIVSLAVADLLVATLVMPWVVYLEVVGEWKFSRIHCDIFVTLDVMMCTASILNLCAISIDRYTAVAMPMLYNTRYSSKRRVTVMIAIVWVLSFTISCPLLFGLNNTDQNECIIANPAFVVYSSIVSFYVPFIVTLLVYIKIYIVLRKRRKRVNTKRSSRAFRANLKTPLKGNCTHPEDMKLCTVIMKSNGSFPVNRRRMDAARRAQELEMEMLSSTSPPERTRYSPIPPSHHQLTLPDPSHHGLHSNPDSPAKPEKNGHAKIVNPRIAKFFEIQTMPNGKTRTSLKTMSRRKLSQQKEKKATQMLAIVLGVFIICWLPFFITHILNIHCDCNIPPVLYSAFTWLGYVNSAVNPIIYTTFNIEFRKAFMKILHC

[4] = species: Mus musculus; test: Antagonism of tetrabenazine (TBZ)-induced depression in mice measured for ptosis; assay type: functional; conditions: Mus musculus; read-out: ED50
How it was run: (§1)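 Nonfasted male Swiss Webster mice, 18–24 g, ten per dose level and in saline controls. Test compound given ip 30 min before tetrabenazine 32 mg/kg ip; dose expressed as free base. Motor activity and ptosis scored. Control response ≤90% corrected by Abbott's formula.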

[5] = species: Mus musculus; test: Antagonism of tetrabenazine (TBZ)-induced depression measured in mice by motor activity; assay type: functional; conditions: Mus musculus; read-out: ED50; how it was run: as §1
[6] = species: Mus musculus; test: Gross behavioral effects ascertained in mice; W indicates weak stimulant or depressant activity of little significance.; assay type: functional, organism-based
How it was run: (§2)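 Male Swiss Webster mice, 18–24 g, three per dose, given ip doses of 1, 3, 10, 30, 100 and 300 mg/kg. Observed for gross behavior and held for 4 days. Scored as weak (W), stimulant (S), depressant (D) or convulsant (C).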

[7] = target: Muscarinic acetylcholine receptor (Rattus norvegicus) (UniProt P08482+P08483+P08485+P08911+P10980); test: Binding affinity towards Muscarinic acetylcholine receptor at 1.0 uM concentration; assay type: protein assay
[8] = target: Serotonin 1 (5-HT1) receptor (Rattus norvegicus) (UniProt P28564+P30940+P19327+P28565); test: Binding affinity towards serotonin S1 receptor at 1.0 uM; assay type: protein assay
How it was run: (§3)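 Rat brain crude synaptic membranes in 20 mM NaHEPES pH 7.5. Ligands: α1 cortex […] 0.4 nM, nonspecific with (-)-NE 100 μM, 30 min at 25 °C. […] D2 striatum [3H]spiperone 0.05 nM with (+)-butaclamol 1 μM, 45 min at 37 °C. S1 cortex [3H]5-HT 1 nM plus glutathione and MgCl2, with 5-HT 10 μM, 20 min at 37 °C. […] Samples filtered on GF/B and counted.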

[9] = target: Sodium-dependent dopamine transporter (Rattus norvegicus, UniProt P23977); test: Inhibition of the uptake of tritiated dopamine (DA) in rat synaptosomes; assay type: subcellular, Brain
Sequence of Sodium-dependent dopamine transporter (P23977 whole entry): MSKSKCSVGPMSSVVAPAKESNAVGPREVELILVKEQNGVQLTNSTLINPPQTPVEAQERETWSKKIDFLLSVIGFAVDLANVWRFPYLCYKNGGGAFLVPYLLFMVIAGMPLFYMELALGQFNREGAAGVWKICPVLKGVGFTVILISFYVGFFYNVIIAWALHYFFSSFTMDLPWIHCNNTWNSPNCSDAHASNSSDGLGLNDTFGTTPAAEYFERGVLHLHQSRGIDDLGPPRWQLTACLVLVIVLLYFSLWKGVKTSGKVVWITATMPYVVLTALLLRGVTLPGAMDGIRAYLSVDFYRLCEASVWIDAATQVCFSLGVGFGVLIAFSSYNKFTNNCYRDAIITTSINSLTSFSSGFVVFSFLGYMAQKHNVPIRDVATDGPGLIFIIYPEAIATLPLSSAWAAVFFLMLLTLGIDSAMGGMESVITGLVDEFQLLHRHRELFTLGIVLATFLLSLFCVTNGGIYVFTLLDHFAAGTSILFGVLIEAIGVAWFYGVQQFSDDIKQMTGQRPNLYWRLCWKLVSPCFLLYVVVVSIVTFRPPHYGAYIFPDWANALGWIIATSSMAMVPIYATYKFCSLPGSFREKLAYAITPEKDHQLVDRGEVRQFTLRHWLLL

[10] = target: Norepinephrine transporter (Rattus norvegicus, UniProt Q9WTR4); test: Inhibition of uptake of tritiated norepinephrine (NE) in rat synaptosomes; assay type: subcellular, Brain
Sequence of Norepinephrine transporter (Q9WTR4 whole entry): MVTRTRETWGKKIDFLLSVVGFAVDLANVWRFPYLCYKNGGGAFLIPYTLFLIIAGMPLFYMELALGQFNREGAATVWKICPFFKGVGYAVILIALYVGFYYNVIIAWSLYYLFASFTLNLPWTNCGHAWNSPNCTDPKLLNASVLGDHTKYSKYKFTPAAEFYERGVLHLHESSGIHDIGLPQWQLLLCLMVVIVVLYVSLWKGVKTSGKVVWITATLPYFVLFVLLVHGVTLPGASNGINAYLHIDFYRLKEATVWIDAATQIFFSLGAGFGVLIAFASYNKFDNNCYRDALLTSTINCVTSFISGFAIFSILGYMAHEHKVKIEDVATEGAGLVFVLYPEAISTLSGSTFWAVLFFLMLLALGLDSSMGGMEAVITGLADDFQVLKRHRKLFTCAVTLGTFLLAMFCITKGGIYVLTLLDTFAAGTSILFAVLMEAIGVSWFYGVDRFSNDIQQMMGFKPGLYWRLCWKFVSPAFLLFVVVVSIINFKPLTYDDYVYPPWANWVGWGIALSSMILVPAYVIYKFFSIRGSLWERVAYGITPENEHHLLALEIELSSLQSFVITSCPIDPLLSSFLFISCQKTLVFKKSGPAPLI

[11] = target: T1, Adrenergic receptor alpha-1 (Rattus norvegicus, UniProt P15823+P23944+P43140); test: Binding affinity towards alpha-1 adrenergic receptor; assay type: protein assay
T1 sequence (P15823 whole entry): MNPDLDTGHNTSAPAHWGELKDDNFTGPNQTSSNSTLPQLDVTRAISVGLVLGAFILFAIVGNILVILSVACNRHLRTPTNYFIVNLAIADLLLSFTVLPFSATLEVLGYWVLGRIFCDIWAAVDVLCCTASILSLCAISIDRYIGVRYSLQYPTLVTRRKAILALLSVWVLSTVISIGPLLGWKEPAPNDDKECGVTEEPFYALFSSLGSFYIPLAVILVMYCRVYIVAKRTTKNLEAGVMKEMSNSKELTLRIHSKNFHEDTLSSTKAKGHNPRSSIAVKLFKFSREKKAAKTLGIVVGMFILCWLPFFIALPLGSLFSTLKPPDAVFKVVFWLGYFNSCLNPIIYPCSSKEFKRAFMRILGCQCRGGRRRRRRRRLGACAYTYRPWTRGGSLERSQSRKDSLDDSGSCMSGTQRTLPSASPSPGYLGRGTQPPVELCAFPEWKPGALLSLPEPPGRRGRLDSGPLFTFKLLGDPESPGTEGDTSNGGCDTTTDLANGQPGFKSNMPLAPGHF
T1 sequence (P23944 whole entry): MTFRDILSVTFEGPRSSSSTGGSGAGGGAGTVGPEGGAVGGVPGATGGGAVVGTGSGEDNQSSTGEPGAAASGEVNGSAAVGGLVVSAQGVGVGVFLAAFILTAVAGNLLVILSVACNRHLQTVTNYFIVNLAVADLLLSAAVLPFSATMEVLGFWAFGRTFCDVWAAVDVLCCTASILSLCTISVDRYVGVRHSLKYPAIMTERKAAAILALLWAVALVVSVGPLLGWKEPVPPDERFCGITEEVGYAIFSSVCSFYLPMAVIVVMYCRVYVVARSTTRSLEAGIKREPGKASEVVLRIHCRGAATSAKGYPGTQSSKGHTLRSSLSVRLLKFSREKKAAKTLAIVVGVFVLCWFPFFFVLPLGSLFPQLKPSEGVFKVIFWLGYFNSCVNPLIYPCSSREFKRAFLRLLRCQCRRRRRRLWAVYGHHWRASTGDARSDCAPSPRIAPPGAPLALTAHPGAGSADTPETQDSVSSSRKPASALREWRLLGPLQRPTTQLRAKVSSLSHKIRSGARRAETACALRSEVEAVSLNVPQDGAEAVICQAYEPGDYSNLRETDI
T1 sequence (P43140 whole entry): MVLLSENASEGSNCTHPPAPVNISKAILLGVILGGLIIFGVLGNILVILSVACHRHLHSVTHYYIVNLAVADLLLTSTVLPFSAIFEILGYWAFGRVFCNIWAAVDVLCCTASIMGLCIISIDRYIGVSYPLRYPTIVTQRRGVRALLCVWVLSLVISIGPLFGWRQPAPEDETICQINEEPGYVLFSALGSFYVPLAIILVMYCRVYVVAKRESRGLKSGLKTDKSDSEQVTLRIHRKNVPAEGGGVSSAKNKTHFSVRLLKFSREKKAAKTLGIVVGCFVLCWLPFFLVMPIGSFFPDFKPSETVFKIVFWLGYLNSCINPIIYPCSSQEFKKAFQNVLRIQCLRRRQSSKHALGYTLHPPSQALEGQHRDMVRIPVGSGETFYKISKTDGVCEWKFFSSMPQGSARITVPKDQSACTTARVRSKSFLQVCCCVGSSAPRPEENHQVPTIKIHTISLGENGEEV

[12] = target: Adrenergic receptor alpha-2 (Rattus norvegicus) (UniProt P22086+P19328+P22909); test: Binding affinity towards alpha-2 adrenergic receptor at 1.0 uM concentration; assay type: protein assay
[13] = system: Mus musculus; test: Ability to antagonise intraperitoneal administration; weakly active (>=10% and <=30% antagonism) at 30 mg/kg is represented as >30; assay type: functional; conditions: ip; how it was run: as §1
[14] = species: Mus musculus; test: Gross behavioral effects ascertained in mice; W/C indicates weak stimulant or depressant activity of little significance/ overt convulsant; assay type: functional, organism-based
How it was run: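 Male Swiss Webster albino mice, 18–24 g, three per dose, given ip 1, 3, 10, 30, 100 and 300 mg/kg. Gross behaviour observed and held 4 days. Estimated LD50 range from lethality count on day 4. Scored as weak stimulant/depressant, significant stimulant, significant depressant or overt convulsant.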

[15] = target: Sodium-dependent dopamine transporter (Rattus norvegicus) (UniProt P23977); test: Ability to inhibit the uptake of [3H]dopamine (DA) 0.1 uM concentration at rat brain synaptosomes; assay type: functional, subcellular
Sequence of Sodium-dependent dopamine transporter (Rattus norvegicus) (P23977 whole entry): as the sequence (P23977 whole entry) above
How it was run: (§4)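 Male Wistar rat brain synaptosomes (P2 fraction): hypothalamus for NE, striatum for DA, cerebral cortex for 5-HT. Buffer is Tris- or HEPES-buffered salt medium with glucose, ascorbate and nialamide, pH 7.4 at 37 °C. Preincubated 10 min at 37 °C with compound. Uptake started with [3H]NE 100–300 nM, [3H]DA 50–300 nM or [3H]5-HT 100–200 nM, incubated 3 min (DA) or 6–10 min (NE, 5-HT). Blanks held on ice. Filtered, counted by scintillation.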

[16] = target: Sodium-dependent serotonin transporter (Rattus norvegicus) (UniProt P31652); test: Ability to inhibit the uptake of [3H]- serotonin(5-HT) 0.1 uM concentration at rat brain synaptosomes; assay type: functional, subcellular; how it was run: as §4
Sequence of Sodium-dependent serotonin transporter (Rattus norvegicus) (P31652 whole entry): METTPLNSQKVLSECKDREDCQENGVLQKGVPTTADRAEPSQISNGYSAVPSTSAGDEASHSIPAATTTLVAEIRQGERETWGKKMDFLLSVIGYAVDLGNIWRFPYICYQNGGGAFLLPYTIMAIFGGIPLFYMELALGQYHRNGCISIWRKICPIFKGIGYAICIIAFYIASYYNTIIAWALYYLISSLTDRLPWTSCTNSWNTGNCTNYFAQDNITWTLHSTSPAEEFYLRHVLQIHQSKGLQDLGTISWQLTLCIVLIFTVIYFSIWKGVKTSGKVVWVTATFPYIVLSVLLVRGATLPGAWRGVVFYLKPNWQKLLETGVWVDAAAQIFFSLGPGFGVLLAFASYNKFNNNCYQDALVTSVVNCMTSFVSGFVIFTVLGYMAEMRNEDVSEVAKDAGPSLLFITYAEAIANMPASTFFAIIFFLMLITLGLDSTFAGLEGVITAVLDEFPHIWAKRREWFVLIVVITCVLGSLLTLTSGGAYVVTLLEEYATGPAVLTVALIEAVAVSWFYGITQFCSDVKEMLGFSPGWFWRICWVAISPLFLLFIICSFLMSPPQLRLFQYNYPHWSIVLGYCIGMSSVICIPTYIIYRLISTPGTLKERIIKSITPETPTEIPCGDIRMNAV

[17] = system: Mus musculus; test: Ability to antagonise intraperitoneal dose; inactive (<10% antagonism) at 30 mg/kg is represented as I-30.; assay type: functional, organism-based; design: dose 30 mg/kg; how it was run: as §1
[18] = system: Mus musculus; test: (§5) Ability to antagonise intraperitoneal dose; inactive (<10% antagonism) at 30 mgjkg is represented as I-30.; assay type: functional, organism-based; how it was run: as §1
[19] = species: Rattus norvegicus; test: Ability to inhibit the uptake of tritiated dopamine (DA) 1 uM concentration; assay type: functional
How it was run: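 Rat brain synaptosomal [3H]dopamine uptake: striatal P2 fraction, test compound at 1.00 μM. Preincubated at 37 °C, then 50–300 nM [3H]DA for 3 min. Blanks on ice. Filtration and scintillation counting; percent inhibition of control uptake.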

[20] = target: Norepinephrine transporter (Rattus norvegicus) (UniProt Q9WTR4); test: Ability to inhibit the uptake of [3H]norepinephrine (NE) 0.1 uM concentration at rat brain synaptosomes; assay type: functional, subcellular; how it was run: as §4
Sequence of Norepinephrine transporter (Rattus norvegicus) (Q9WTR4 as listed by the source): as the sequence (Q9WTR4 whole entry) above

[21] = system: Mus musculus; test: as §5; assay type: functional, organism-based; how it was run: as §1; remark: listed apart in the source
[22] = target: Serotonin 2 (5-HT2) receptor (Rattus norvegicus) (UniProt P30994+P08909+P14842); test: Binding affinity towards 5-hydroxytryptamine 2 receptor at 1.0 uM concentration; assay type: protein assay; how it was run: as §3
Sequence of Serotonin 2 (5-HT2) receptor (Rattus norvegicus) (P08909 whole entry, looked up): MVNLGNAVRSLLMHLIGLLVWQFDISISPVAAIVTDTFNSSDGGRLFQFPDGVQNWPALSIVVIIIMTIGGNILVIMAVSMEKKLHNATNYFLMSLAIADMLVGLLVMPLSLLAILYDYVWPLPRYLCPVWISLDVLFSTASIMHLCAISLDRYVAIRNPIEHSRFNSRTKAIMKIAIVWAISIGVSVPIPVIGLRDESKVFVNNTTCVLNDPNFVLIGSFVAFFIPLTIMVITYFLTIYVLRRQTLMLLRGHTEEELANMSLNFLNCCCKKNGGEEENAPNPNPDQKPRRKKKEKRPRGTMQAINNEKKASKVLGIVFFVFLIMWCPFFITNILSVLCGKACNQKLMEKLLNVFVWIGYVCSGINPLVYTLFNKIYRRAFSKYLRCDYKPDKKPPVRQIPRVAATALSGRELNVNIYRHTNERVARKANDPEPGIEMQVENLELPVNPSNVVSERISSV
Sequence of Serotonin 2 (5-HT2) receptor (Rattus norvegicus) (P14842 whole entry, looked up): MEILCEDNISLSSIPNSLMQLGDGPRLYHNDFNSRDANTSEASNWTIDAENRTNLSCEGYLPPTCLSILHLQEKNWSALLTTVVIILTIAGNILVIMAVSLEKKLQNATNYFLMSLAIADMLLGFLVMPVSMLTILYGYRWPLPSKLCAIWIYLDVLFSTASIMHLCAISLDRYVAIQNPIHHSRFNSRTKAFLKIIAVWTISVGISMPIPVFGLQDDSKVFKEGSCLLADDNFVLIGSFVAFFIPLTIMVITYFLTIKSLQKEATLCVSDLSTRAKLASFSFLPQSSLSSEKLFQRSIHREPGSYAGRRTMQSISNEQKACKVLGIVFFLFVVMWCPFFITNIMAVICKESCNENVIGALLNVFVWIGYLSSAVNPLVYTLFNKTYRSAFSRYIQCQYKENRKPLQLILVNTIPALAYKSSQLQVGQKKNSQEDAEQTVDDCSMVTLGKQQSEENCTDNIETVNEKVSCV
Sequence of Serotonin 2 (5-HT2) receptor (Rattus norvegicus) (P30994 whole entry, looked up): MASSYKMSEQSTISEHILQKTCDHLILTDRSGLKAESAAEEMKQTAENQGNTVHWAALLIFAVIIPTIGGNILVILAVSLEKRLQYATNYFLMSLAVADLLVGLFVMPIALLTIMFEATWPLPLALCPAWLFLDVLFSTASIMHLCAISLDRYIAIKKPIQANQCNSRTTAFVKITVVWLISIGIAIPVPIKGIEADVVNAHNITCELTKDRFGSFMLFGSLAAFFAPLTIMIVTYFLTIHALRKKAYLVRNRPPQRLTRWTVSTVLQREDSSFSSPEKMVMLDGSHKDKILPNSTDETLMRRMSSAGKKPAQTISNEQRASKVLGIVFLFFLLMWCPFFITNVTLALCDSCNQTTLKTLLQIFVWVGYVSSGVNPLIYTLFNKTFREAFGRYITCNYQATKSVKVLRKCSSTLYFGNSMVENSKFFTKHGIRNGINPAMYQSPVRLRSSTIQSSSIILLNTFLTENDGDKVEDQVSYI

[23] = target: D(2) dopamine receptor (Rattus norvegicus) (UniProt P61169); test: Binding affinity towards dopamine receptor D2 at 1.0 uM concentration; how it was run: as §3
Sequence of D(2) dopamine receptor (Rattus norvegicus) (P61169 whole entry): as the sequence (P61169 whole entry) above

[24] = species: Mus musculus; test: Gross behavioral effects ascertained in mice; S indicates significant stimulant properties.; assay type: functional, organism-based; how it was run: as §2
[25] = species: Rattus norvegicus; test: Ability to inhibit the uptake of tritiated norepinephrine (NE) at 0.1 uM concentration; assay type: functional; how it was run: as §4
[26] = target: Sodium-dependent serotonin transporter (Rattus norvegicus) (UniProt P31652); test: Inhibition of tritiated serotonin(5-HT) uptake at 0.1 uM concentration; assay type: functional; how it was run: as §4
[27] = species: Mus musculus; test: Gross behavioral effects ascertained in mice; C indicates overt convulsant; assay type: functional, organism-based; how it was run: as §2

Compound	Ki [9]	Ki [10]	inhibition [15]	inhibition [16]	inhibition [20]	ED50 [5]	behavior [6]	ED50 at 30 mg/kg [13]	behavior [14]	other results
Br.Fc1ccc([C@@H]2CN3CCC[C@@H]3c3cc(F)ccc32)cc1	7.7 nM	0.55 nM	–	–	–	> 30 mg/kg	Partial stimulant	–	–	Ki [1]: 7.4 nM; Ki [2]: 183 nM; Ki [3]: 241 nM; ED50 [4]: 0.05 mg/kg; inhibition [7]: 0%; inhibition [8]: -6%; Ki [11]: 536 nM; inhibition [12]: 25%
F[C@@]1(c2ccccc2)CN2CCC[C@H]2c2ccccc21	–	~100 nM	22%	-3%	–	> 30 mg/kg	–	> 30 mg/kg	Weak/Overt convulsant	–
C[C@@]12CCCN1C[C@H](c1ccccc1)c1ccccc12	40 nM	24 nM	–	–	–	9.2 mg/kg	–	–	Weak/Overt convulsant	ED50 [4]: 3.8 mg/kg
c1ccc2c(c1)CCN1CCC[C@@H]21	–	–	–	-10%	1%	–	–	–	Weak/Overt convulsant	ED50 [17]: inactive; ED50 [18]: inactive; Inhibition [19]: 18%
c1ccc([C@@]23CCCN2CCc2ccccc23)cc1	–	–	0%	4%	4%	> 60 mg/kg	–	–	Weak/Overt convulsant	ED50 [21]: inactive
Br.COc1cc2c(cc1OC)[C@@H]1CCCN1C[C@H]2c1ccccc1	106 nM	–	–	–	–	–	–	> 30 mg/kg	–	Ki [2]: 452 nM; Ki [3]: 400 nM; ED50 [17]: inactive; Inhibition [25]: 16%; inhibition [26]: 10%; behavior [27]: Convulsant

Further lines, with some results ahead:

Ki [9]	Ki [10]	inhibition [15]	inhibition [16]	inhibition [20]	Compound	ED50 [5]	behavior [6]	ED50 at 30 mg/kg [13]	behavior [14]	other results
160 nM	–	–	–	–	Cl.c1ccc([C@@H]2CN3CCC[C@H]3c3ccccc32)cc1	–	–	> 30 mg/kg	–	–
–	–	21%	25%	10%	O=[N+]([O-])c1ccc([C@@H]2CN3CCC[C@H]3c3ccccc32)cc1	> 30 mg/kg	Weak	> 30 mg/kg	–	–
–	–	3%	3%	0%	C[C@H]1[C@@H](c2ccccc2)c2ccccc2[C@@H]2CCCN21	> 60 mg/kg	Weak	–	–	ED50 [21]: inactive
–	–	33%	4%	0%	c1ccc([C@@H]2CN3CC[C@@H]4CCCC[C@@]43c3ccccc32)cc1	–	Weak	–	–	ED50 [18]: inactive; ED50 [21]: inactive
43.5 nM	10.5 nM	–	–	–	Br.Oc1cc2c(cc1O)[C@H]1CCCN1C[C@H]2c1ccccc1	0.87 mg/kg	–	–	–	inhibition [22]: 46%; Ki [2]: 106 nM; inhibition [23]: 20%; ED50 [4]: 0.53 mg/kg; behavior [24]: Stimulant; inhibition [7]: 0%; Ki [11]: 87 nM; inhibition [12]: 21%
